The values below come from ChEMBL document CHEMBL3804766, “Discovery of Dual Inhibitors for Wild Type and D816V Mutant of c-KIT Kinase through Virtual and Biochemical Screening of Natural Products” (J Nat Prod, 2016).

A value given as a limit tells only on which side of the number the result lay.

For assay [1], the target named is T1, Mast/stem cell growth factor receptor Kit (Homo sapiens, UniProt P10721). Put plainly: Inhibition of wild type c-KIT (unknown origin) expressed in T7-phage infected Escherichia coli BL21 assessed as remaining activity at 100 uM incubated for 1 hr with shaking by qPCR method relative to control. The essentials:
(§1)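 Competition binding assay run at a single 100 μM concentration, added from 40× DMSO stocks. Tagged kinase was combined with immobilized biotinylated ligand on streptavidin magnetic beads in SeaBlock/0.17× PBS/0.05% Tween 20/6 mM DTT for 1 h at RT with shaking. Beads were washed, then eluted with 0.5 μM free ligand for 30 min. Eluted kinase was quantified by qPCR as percent of control.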

The test system of assay [2] is Mast/stem cell growth factor receptor Kit (Homo sapiens), P10721 [D816V]. Briefly: Inhibition of c-KIT D816V mutant (unknown origin) expressed in HEK293 cells assessed as remaining activity at 100 uM incubated for 1 hr with shaking by qPCR method relative to control. It is filed as cell-based. The essentials: as §1
Assay [3] deals with T1, Mast/stem cell growth factor receptor Kit. Put plainly: Inhibition of wild type His-tagged c-KIT (544 to 976 amino acids) (unknown origin) expressed in insect cells using poly[Glu:Tyr] (4:1) as substrate preincubated for 20 mins followed by [33P-gamma]ATP addition and subsequent inhibition for 2 hrs by radiometric assay. In outline: (§2)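 Compounds were serially diluted in DMSO and preincubated with enzyme for 20 min at RT. Final ATP was 1 μM. Reaction ran 2 h at RT, read by filter binding. Percent activity was taken relative to DMSO, and IC50 came from curve fitting.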

Assay [4] has as its target Mast/stem cell growth factor receptor Kit (Homo sapiens, UniProt P10721, D816V). Briefly: Inhibition of N-terminal GST-His-tagged c-KIT (544 to 976 amino acids) D816V mutant (unknown origin) expressed in Sf9 insect cells using poly[Glu:Tyr] (4:1) as substrate preincubated for 20 mins followed by [33P-gamma]ATP addition and subsequent inhibition for 2 hrs by radiometric assay. In outline:
as §2

Assay [5] is filed under the species Homo sapiens. Briefly: Selectivity ratio of IC50 for wild type His-tagged c-KIT (544 to 976 amino acids) (unknown origin) to IC50 for N-terminal GST-His-tagged c-KIT (544 to 976 amino acids) D816V mutant (unknown origin).

T1 sequence (P10721 whole entry): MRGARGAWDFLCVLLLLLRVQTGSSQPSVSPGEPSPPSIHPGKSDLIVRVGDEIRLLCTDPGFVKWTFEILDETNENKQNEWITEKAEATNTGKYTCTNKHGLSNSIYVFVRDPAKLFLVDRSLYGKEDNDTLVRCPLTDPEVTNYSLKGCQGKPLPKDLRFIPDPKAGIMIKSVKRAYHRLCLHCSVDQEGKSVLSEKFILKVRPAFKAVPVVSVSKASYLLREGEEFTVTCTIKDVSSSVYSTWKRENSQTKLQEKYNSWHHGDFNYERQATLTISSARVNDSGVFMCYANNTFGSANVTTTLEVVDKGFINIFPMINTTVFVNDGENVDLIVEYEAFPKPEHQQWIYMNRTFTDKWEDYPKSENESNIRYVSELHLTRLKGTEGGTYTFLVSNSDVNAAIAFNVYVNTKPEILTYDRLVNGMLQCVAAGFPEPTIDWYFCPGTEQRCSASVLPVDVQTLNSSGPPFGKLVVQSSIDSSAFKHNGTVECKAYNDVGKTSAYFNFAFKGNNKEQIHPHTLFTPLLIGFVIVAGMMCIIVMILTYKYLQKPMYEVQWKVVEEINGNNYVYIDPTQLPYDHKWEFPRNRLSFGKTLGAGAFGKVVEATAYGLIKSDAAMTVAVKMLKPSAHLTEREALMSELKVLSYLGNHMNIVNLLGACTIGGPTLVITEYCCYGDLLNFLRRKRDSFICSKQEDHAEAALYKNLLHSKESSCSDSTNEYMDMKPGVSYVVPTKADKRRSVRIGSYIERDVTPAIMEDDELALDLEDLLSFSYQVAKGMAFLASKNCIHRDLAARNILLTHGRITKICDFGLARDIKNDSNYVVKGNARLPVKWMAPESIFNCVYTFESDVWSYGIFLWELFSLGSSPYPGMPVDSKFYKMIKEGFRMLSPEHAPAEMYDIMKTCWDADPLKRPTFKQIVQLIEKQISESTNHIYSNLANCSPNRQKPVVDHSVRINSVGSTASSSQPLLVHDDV
Sequence of Mast/stem cell growth factor receptor Kit (Homo sapiens), P10721 [D816V] (P10721 whole entry D816V, the tested form may be a part): as the sequence (P10721 whole entry) above, with D816V counted along it
Sequence of Mast/stem cell growth factor receptor Kit (Homo sapiens, UniProt P10721, D816V) (P10721 26-976 D816V limits assumed): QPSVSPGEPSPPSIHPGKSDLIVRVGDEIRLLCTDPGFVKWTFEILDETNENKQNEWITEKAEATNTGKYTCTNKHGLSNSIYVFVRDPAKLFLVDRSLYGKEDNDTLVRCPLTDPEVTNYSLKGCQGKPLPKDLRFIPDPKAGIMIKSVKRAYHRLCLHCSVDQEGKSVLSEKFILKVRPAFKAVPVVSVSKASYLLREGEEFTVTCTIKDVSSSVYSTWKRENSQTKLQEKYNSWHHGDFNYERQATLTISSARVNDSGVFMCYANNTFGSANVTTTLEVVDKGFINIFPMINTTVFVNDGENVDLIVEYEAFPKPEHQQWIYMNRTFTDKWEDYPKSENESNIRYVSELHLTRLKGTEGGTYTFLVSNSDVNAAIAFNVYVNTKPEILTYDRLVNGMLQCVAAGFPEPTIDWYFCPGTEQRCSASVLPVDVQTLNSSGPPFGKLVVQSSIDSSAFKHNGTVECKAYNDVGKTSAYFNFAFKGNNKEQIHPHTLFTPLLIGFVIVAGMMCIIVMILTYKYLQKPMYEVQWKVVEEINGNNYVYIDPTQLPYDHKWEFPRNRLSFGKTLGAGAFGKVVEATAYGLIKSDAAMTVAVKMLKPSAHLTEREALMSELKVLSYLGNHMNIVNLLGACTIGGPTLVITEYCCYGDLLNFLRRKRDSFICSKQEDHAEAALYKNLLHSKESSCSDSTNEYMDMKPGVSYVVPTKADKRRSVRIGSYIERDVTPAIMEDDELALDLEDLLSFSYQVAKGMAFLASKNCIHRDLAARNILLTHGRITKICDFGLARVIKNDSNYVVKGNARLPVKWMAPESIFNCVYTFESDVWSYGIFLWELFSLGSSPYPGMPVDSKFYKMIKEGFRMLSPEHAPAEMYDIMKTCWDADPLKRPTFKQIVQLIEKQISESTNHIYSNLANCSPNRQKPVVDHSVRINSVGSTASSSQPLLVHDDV

Take `COc1ccc(/C=C2\Oc3cc(O)ccc3C2=O)cc1`: in assay [1], the Kinase binding remaining, % of control is 0%. For the same molecule, the Activity in assay [2] is 15%. Also, the results for the IC50 in assay [3] and in assay [4] were 15.6 µM and 1400 nM, respectively. The Ratio IC50 in assay [5] was greater than 10.
As for `COc1ccc(-c2cc(=O)c3c(O)c(OC)c(O)cc3o2)cc1` [PECTOLINARIGENIN], the Kinase binding remaining, % of control in assay [1] is 0%. The Activity in assay [2] was found to be 3%. Moreover, the IC50 amounted to 1.5 µM in assay [3] and 600 nM in assay [4].
The like results for `COc1c(O)c(O)c2oc(-c3ccccc3)cc(=O)c2c1OC` were, in that order, 1%, 0%, 7.8 µM and 500 nM.
Turning to `O=C1c2c(O)cc(O)cc2O[C@H](c2ccc(O)c(O)c2)[C@H]1O`, the Kinase binding remaining, % of control in assay [1] stood at 12%. The Activity in assay [2] amounted to 15%.
